We go through twelve compounds from ChEMBL document CHEMBL2069274, “Novel 3-nitro-1H-1,2,4-triazole-based amides and sulfonamides as potential antitrypanosomal agents” (J Med Chem, 2012).

Some results are limits rather than exact numbers.

Data set [1] is described as follows: Selectivity index, ratio of IC50 for rat L6 cells to IC50 for Trypanosoma cruzi Tulahuen C4 amastigotes.
For data set [2], the system named is Trypanosoma cruzi. The data set is described as follows: Antitrypanosomal activity against Trypanosoma cruzi Tulahuen C4 amastigotes. It counts as functional, organism-based. Summed up: (§1)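 96-well format screens: bloodstream-form T. b. rhodesiense trypomastigotes, T. cruzi amastigotes within infected L6 rat skeletal myoblasts, axenically grown L. donovani amastigotes, and uninfected L6 cells for cytotoxicity. IC50 (μM) obtained by linear regression from sigmoidal dose–inhibition curves.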

The subject of data set [3] is Trypanosoma brucei rhodesiense. The data set can be described thus: Antitrypanosomal activity against Trypanosoma brucei rhodesiense STIB 900 trypomastigotes. It counts as functional, organism-based. Summed up:
as §1

In data set [4] the test system is Trypanosoma cruzi. The data set is described as follows: Ratio of benznidazole IC50 to compound IC50 for Trypanosoma cruzi Tulahuen C4 amastigotes. The class given is functional.
Data set [5] deals with Trypanosoma brucei brucei. The data set can be described thus: Antitrypanosomal activity against bloodstream form of Trypanosoma brucei brucei Lister 427 clone 221a. The class given is functional, organism-based. Summed up:
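Bloodstream-form parasites seeded at 1 × 10^3 per ml in growth medium with a range of compound concentrations; where required, TbNTR expression induced with tetracycline (1 μg/mL). Incubation 3 days at 37 °C, then Alamar blue added for a further 16 h. Cell density read and IC50 determined.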

The test system of a further data set is L6. The data set can be described thus: Cytotoxicity against rat L6 cells. It counts as cell-based. Summed up:
as §1

Another data set deals with Leishmania donovani. The data set can be described thus: Antileishmanial activity against Leishmania donovani MHOM-ET67/L82 amastigotes. The class given is functional, organism-based. Summed up: as §1
Data set [6] can be described thus: Selectivity index, ratio of IC50 for rat L6 cells to IC50 for Trypanosoma brucei rhodesiense STIB900 trypomastigotes.

What is called IC50 is the concentration that gives 50% inhibition. Low readings indicate greater potency, high ones weaker potency. As to `O=C(NCCCn1cnc([N+](=O)[O-])n1)c1cccc(C(F)(F)F)c1`, the selectivity ratio in data set [1] was greater than 826. Besides, the concentration for half-maximal inhibition (IC50) in the data set on Trypanosoma cruzi [2] is 0.353 µM; in data set [3] it was 3.76 µM; in data set [5] it was greater than 10 µM; with L6, greater than 292 µM; in the data set on Leishmania donovani, 37.3 µM. Also, the “Ratio IC50” value in the data set with Trypanosoma cruzi [4] is 4.4.
As for `O=[N+]([O-])c1ncn(CCCNS(=O)(=O)c2cc(C(F)(F)F)ccc2C(F)(F)F)n1`, the selectivity ratio in data set [1] came out at 178. The IC50 in the data set with Trypanosoma cruzi [2] was 0.644 µM; in data set [3] it was 10.3 µM; in data set [5] it was greater than 10 µM; with L6 it was 115 µM; with Leishmania donovani, 46.1 µM. The “Ratio IC50” value in the data set with Trypanosoma cruzi [4] came to 2.4.
With `O=C(NCCCn1ccnc1[N+](=O)[O-])c1ccc(OC(F)(F)F)cc1`, the selectivity ratio in data set [1] turned out to be 74. Further, the IC50 amounted to 3.71 µM in the data set on Trypanosoma cruzi [2], 46.6 µM in data set [3], 274 µM in the data set on L6 and 36 µM with Leishmania donovani. In addition, the “Ratio IC50” value in the data set on Trypanosoma cruzi [4] was 0.4.
With `Cn1ccnc1S(=O)(=O)NCCCn1cnc([N+](=O)[O-])n1`, the results for the selectivity ratio in data set [1] and in data set [6] were greater than 15 and greater than 14.5, respectively. Moreover, the half-maximal inhibitory concentration (IC50) with Trypanosoma cruzi [2] was 20.6 µM; in data set [3], 21.9 µM; in the data set on L6 it was greater than 318 µM; in the data set on Leishmania donovani, 223 µM. For the same compound, the “Ratio IC50” value in the data set with Trypanosoma cruzi [4] is reported as 0.1.
As for `Cn1ccnc1S(=O)(=O)NCCn1cnc([N+](=O)[O-])n1`, the selectivity ratio in data set [1] was greater than 4; in data set [6], greater than 9.3. Also, the IC50 was 83.4 µM in the data set on Trypanosoma cruzi [2], 35.9 µM in data set [3], greater than 332 µM in the data set with L6 and greater than 332 µM with Leishmania donovani. The “Ratio IC50” value with Trypanosoma cruzi [4] was 0.
On to `O=C(NCCCn1cnc([N+](=O)[O-])n1)c1ccc(C(F)(F)F)nc1`, for which the selectivity ratio in data set [1] is greater than 84. The IC50 is 3.46 µM with Trypanosoma cruzi [2]; 3.55 µM in data set [3]; 7.9 µM in data set [5]; greater than 291 µM with L6; 96.5 µM in the data set with Leishmania donovani. Moreover, the “Ratio IC50” value with Trypanosoma cruzi [4] is 0.5.
On to `O=[N+]([O-])c1ncn(CCCNS(=O)(=O)c2cccc3cccnc23)n1`, for which, in data set [1], the selectivity ratio was determined as 519. In addition, the IC50 in the data set with Trypanosoma cruzi [2] was 0.4 µM; in data set [3] it was 6.52 µM; in data set [5] it was greater than 10 µM; in the data set with L6, 208 µM; in the data set on Leishmania donovani, 32.9 µM. In addition, the “Ratio IC50” value with Trypanosoma cruzi [4] is 3.9.
As to `O=[N+]([O-])c1ncn(CCCNS(=O)(=O)Cc2ccccc2)n1`, the selectivity ratio in data set [1] is greater than 138; in data set [6], greater than 47.4. Further, the IC50 is 2.24 µM in the data set with Trypanosoma cruzi [2], 6.49 µM in data set [3], greater than 308 µM in the data set with L6 and 79.4 µM with Leishmania donovani. Besides, the “Ratio IC50” value in the data set with Trypanosoma cruzi [4] is given as 0.7.
Regarding `COc1cc([C@@H]2c3cc4c(cc3[C@H](O)[C@H]3COC(=O)[C@H]23)OCO4)cc(OC)c1OC` [PODOFILOX], the half-inhibitory concentration (IC50) with L6 stood at 0.022 µM.
`O=[N+]([O-])c1ncn(CCCCNS(=O)(=O)c2ccc(C(F)(F)F)cc2)n1`: the figures for the selectivity ratio in data set [1] and in data set [6] were 120 and 240, respectively. Besides, the IC50 with Trypanosoma cruzi [2] was found to be 0.71 µM; in data set [3] it was 0.354 µM; in the data set with L6, 84.9 µM; in the data set with Leishmania donovani it was 7.79 µM. Moreover, the “Ratio IC50” value in the data set on Trypanosoma cruzi [4] was 2.2.
As to `O=C(NCCCn1cnc([N+](=O)[O-])n1)c1cnc2ccccc2n1`, the selectivity ratio in data set [1] is greater than 379. Also, the IC50 in the data set on Trypanosoma cruzi [2] was 0.807 µM; in data set [3] it was 34.9 µM; in data set [5], greater than 10 µM; with L6 it was greater than 306 µM; in the data set with Leishmania donovani it was 62.7 µM. For the same compound, the “Ratio IC50” value with Trypanosoma cruzi [4] turned out to be 1.9.
Take `O=C(NCCCn1ccnc1[N+](=O)[O-])c1ccc(C(F)(F)F)cc1`: the selectivity ratio in data set [1] turned out to be 29. Moreover, the IC50 in the data set on Trypanosoma cruzi [2] was 6.05 µM; in data set [3], 21.4 µM; in the data set on L6, 177 µM; in the data set with Leishmania donovani, 13.8 µM. Also, the “Ratio IC50” value in the data set with Trypanosoma cruzi [4] amounted to 0.3.
